# Active and inactive are the calls of the source. The rule behind the calls is not given here.
# Experiments:
# [1] = target: T1, Tumour suppressor p53/oncoprotein Mdm2 (Homo sapiens, UniProt Q00987); assay type: protein assay
# [2] = target: T1, Tumour suppressor p53/oncoprotein Mdm2; assay type: protein assay; remark: listed apart in the source
# SJSA-1 [3] = assay: animal or person; conditions: Mus musculus, SJSA-1, po, 336 h
# [4] = Oral bioavailability in rat; assay type: ADME, organism-based; conditions: in vivo
# [5] = Plasma clearance in rat; assay type: ADME, organism-based
# HCT-116 = assay: Induction of p21 mRNA expression in p53 deficient human HCT116 cells after 7 hrs by RT-PCR analysis; assay type: functional, cell-based
# How it was run: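 HCT116 p53−/− cells exposed to compound for 7 h. Total RNA extracted and p21 mRNA quantified by quantitative RT-PCR.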
# CYP3A4 [6] = target: T2, CYP3A4 (Homo sapiens, UniProt P08684); assay: Inhibition of human CYP3A4 at 3 uM; assay type: ADME
# SJSA-1 [7] = assay: Antitumor activity against human SJSA1 cells xenografted in po dosed athymic nude mouse assessed as tumor growth inhibition administered qd after 14 days
# Mus musculus [8] = assay: Activity at p53 in human SJSA1 cells xenografted po dosed mouse assessed as induction of p21 mRNA expression administered once measured after 6 hrs by RT-PCR analysis; conditions: SJSA-1
# PXR (NR1I2) = target: T3, PXR (NR1I2) (Homo sapiens, UniProt O75469); assay: Activation of human PXR at 2 uM relative to control; conditions: read-out: Activity
# T3 sequence (O75469 whole entry): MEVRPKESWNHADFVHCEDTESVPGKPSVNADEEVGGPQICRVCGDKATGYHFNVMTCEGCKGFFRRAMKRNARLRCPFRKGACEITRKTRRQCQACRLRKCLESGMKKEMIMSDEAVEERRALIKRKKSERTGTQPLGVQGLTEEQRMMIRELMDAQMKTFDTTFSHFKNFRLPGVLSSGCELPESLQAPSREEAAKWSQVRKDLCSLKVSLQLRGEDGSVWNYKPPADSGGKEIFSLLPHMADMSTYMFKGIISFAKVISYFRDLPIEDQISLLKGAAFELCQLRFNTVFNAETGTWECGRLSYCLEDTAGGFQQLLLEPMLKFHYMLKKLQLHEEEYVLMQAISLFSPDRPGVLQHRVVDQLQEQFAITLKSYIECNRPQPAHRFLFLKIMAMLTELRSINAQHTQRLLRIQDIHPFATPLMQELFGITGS
# [9] = Intrinsic clearance in human hepatocytes assessed per million cells; assay type: ADME, cell-based, Hepatocyte; conditions: read-out: CLH
# [10] = Oral bioavailability in mouse; assay type: ADME, organism-based; conditions: in vivo
# [11] = Volume of distribution at steady state in mouse; assay type: ADME, organism-based; conditions: in vivo, read-out: Vdss
# SJSA-1 [12] = assay: animal or person; conditions: Mus musculus, SJSA-1, po, 336 h, read-out: TGI
# CYP3A4 [13] = target: T2, CYP3A4; assay: Time dependent inhibition of human CYP3A4 assessed as residual activity at 10 uM after 15 mins relative to control; assay type: ADME; conditions: read-out: Activity
# [14] = Volume of distribution at steady state in rat; assay type: ADME, organism-based; conditions: in vivo, read-out: Vdss
# [15] = Plasma clearance in mouse; assay type: ADME, organism-based
# [16] = Volume of distribution in cynomolgus monkey; assay type: ADME, organism-based, Macaca fascicularis; conditions: in vivo
# SJSA-1 [17] = assay: Antitumor activity against human SJSA1 cells xenografted in athymic nude mouse assessed as tumor growth regression at 150 mg/kg, po qd for 14 days; assay type: functional, organism-based; parameters: dose 150 mg/kg
# Mus musculus [18] = assay: Activity at p53 in human SJSA1 cells xenografted po dosed mouse assessed as induction of p21 mRNA expression administered qd for 4 days by RT-PCR analysis relative to control; assay type: functional, organism-based; conditions: SJSA-1
# How it was run: (§1)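 Female athymic nude mice carrying subcutaneous SJSA-1 tumours (5 × 10^6 cells implanted; dosing at ∼175 mm3). Oral dosing q.d. for 4 days. Tumours were snap-frozen and p21 mRNA measured by quantitative RT-PCR. Reported as mean fold induction over vehicle tumours, with SEM.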
# Mus musculus [19] = assay: Activity at p53 in human SJSA1 cells xenografted mouse assessed as induction of p21 mRNA expression at 150 mg/kg, qd for 4 days by RT-PCR analysis; assay type: functional, organism-based; parameters: dose 150 mg/kg; conditions: SJSA-1
# How it was run: as §1
# SJSA-1 [20] = assay: Antitumor activity against human SJSA1 cells xenografted in po dosed mouse assessed as tumor growth inhibition administered bid measured twice per weak; assay type: functional, organism-based
# How it was run: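 Female athymic nude mice implanted subcutaneously with 5 × 10^6 SJSA-1 cells. Vehicle or compound at 25, 50, 75 or 100 mg/kg b.i.d. by oral gavage, starting on day 10 at ∼200 mm3 tumours (n = 10/group). Tumour size and body weight measured twice weekly; mean tumour volume ± SEM.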
# SJSA-1 [21] = assay: cells; conditions: Homo sapiens, SJSA-1, 72 h
# T1 sequence (P04637 whole entry): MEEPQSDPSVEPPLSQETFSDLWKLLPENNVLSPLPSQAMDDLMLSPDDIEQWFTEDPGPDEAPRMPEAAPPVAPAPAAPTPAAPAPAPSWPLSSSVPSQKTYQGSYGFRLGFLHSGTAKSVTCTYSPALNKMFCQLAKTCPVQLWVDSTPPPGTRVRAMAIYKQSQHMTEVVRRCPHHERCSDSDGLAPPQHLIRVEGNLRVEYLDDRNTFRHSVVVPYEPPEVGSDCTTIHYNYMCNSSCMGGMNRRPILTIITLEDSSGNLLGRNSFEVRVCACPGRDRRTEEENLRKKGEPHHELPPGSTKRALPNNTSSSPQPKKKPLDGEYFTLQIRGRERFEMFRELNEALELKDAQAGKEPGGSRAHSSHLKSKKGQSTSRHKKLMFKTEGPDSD
# T1 sequence (Q00987 whole entry): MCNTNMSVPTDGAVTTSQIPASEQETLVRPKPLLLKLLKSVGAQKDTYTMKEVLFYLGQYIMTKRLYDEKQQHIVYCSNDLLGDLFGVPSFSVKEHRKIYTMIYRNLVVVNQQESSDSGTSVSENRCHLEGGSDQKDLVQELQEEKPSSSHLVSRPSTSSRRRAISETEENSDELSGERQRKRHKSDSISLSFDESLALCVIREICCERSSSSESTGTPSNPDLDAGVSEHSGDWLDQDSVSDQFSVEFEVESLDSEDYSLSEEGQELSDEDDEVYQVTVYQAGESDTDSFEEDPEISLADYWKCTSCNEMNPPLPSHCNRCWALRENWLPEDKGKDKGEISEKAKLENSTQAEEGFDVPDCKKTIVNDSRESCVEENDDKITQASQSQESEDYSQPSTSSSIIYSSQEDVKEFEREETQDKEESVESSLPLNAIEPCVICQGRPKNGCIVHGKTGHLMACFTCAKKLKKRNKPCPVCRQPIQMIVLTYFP
# T2 sequence (P08684 whole entry): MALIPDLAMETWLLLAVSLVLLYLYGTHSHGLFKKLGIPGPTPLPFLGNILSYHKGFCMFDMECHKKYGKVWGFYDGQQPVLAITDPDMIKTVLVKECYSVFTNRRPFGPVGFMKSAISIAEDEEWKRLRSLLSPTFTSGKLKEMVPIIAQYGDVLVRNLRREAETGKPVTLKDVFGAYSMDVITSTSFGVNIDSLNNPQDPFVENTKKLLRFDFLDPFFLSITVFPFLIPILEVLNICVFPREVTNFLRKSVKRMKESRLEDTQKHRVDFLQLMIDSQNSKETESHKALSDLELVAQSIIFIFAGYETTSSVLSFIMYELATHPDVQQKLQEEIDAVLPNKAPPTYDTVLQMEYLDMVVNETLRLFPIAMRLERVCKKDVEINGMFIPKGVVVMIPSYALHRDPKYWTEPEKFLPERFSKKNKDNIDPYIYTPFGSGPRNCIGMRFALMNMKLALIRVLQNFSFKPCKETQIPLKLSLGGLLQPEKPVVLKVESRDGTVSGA
SMILES,IC50 [1] [µM],IC50 [2] [µM],other results
CCC[C@@H](C(=O)OCC)N1C(=O)CC[C@H](c2cccc(Cl)c2)[C@H]1c1ccc(Cl)cc1 (racemic),1.4,> 30,
N#CC[C@H]1C[C@H](c2cccc(Cl)c2)[C@@H](c2ccc(Cl)cc2)N(CC2CC2)C1=O,2.34,> 30,
CCCCN1C(=O)CC[C@H](c2cccc(Cl)c2)[C@H]1c1ccc(Cl)cc1 (racemic),2.7,> 30,
CC[C@@H](C(=O)OC(C)(C)C)N1C(=O)[C@@](C)(CC(=O)O)C[C@H](c2cccc(Cl)c2)[C@H]1c1ccc(Cl)cc1,,,"ED50 (SJSA-1 [3]): 118 mg/kg; bioavailability [4]: 77%; clearance [5]: 45 mL/min/kg; Activity (HCT-116): inactive; inhibition at 3 µM (CYP3A4 [6]): 40%; TGI (SJSA-1 [7]): Dose-dependent effect; Activity (Mus musculus [8]): Dose-dependent effect; activity at 2 µM (PXR (NR1I2)): 27%; hepatocyte CLint [9]: 26 µL/min/1e6 cells; bioavailability [10]: 36%; Vd [11]: 1.3 L/kg; inhibition in vivo at 200 mg/kg (SJSA-1 [12]): 91%; activity at 0.25 h, 10 µM (CYP3A4 [13]): 77%; Vd [14]: 1.5 L/kg; clearance [15]: 25 mL/min/kg"
CC[C@@H]([C@H](C)O)N1C(=O)[C@@](C)(CC(=O)O)C[C@H](c2cccc(Cl)c2)[C@H]1c1ccc(Cl)cc1,,,ED50 (SJSA-1 [3]): 78 mg/kg; Vd [16]: 6.2 L/kg; Activity (SJSA-1 [17]): Active; Activity (Mus musculus [18]): Dose-dependent effect; Activity (Mus musculus [19]): Dose-dependent effect; Vd [11]: 5.2 L/kg; Activity (SJSA-1 [20]): Dose-dependent effect; Vd [14]: 12 L/kg
CCC(CC)N1C(=O)[C@@](C)(CC(=O)O)C[C@H](c2cccc(Cl)c2)[C@H]1c1ccc(Cl)cc1,,,IC50 (SJSA-1 [21]): 0.54 µM
O=C(O)CC[C@@H]1C[C@H](c2cccc(Cl)c2)[C@@H](c2ccc(Cl)cc2)N(CC2CC2)C1=O,0.34,6.64,
O=C1CC[C@H](c2cccc(Cl)c2)[C@@H](c2ccc(Cl)cc2)N1Cc1ccccc1 (racemic),5.4,> 30,
O=C1CC[C@@H](c2cccc(Cl)c2)[C@H](c2ccc(Cl)cc2)N1CC1CC1,> 30,> 30,
C=CC[C@H]1C[C@H](c2cccc(Cl)c2)[C@@H](c2ccc(Cl)cc2)N(CC2CC2)C1=O,6.5,> 30,
O=C1CC[C@H](c2cccc(Cl)c2)[C@@H](c2ccc(Cl)cc2)N1 (racemic),10,> 30,
COC(=O)CN1C(=O)CC[C@H](c2cccc(Cl)c2)[C@H]1c1ccc(Cl)cc1 (racemic),5.5,> 30,
CCOC(=O)[C@H](C)N1C(=O)CC[C@H](c2cccc(Cl)c2)[C@H]1c1ccc(Cl)cc1 (racemic),1.7,> 30,
CC[C@@H](C(=O)OC(C)(C)C)N1C(=O)[C@@](C)(Cc2nnn[nH]2)C[C@H](c2cccc(Cl)c2)[C@H]1c1ccc(Cl)cc1,0.0009,0.009,"IC50 (SJSA-1 [21]): 0.17 µM; inhibition at 3 µM (CYP3A4 [6]): 80%; activity at 2 µM (PXR (NR1I2)): 65%; activity at 0.25 h, 10 µM (CYP3A4 [13]): 30%"
O=C1CC[C@H](c2cccc(Cl)c2)[C@@H](c2ccc(Cl)cc2)N1CC1CC1,0.82,> 30,
CCOC(=O)[C@H](CC)N1C(=O)CC[C@H](c2cccc(Cl)c2)[C@H]1c1ccc(Cl)cc1 (racemic),0.94,18.7,
CCOC(=O)[C@@H](CC)N1C(=O)CC[C@H](c2cccc(Cl)c2)[C@H]1c1ccc(Cl)cc1 (racemic),3.5,> 30,
CC[C@@H](C(=O)OC(C)(C)C)N1C(=O)[C@@H](Cc2nnn[nH]2)C[C@H](c2cccc(Cl)c2)[C@H]1c1ccc(Cl)cc1,0.0018,0.0203,IC50 (SJSA-1 [21]): 0.312 µM
CC(C)CN1C(=O)CC[C@H](c2cccc(Cl)c2)[C@H]1c1ccc(Cl)cc1 (racemic),2.3,> 30,
CCCN1C(=O)CC[C@H](c2cccc(Cl)c2)[C@H]1c1ccc(Cl)cc1 (racemic),1.9,> 30,
O=C(O)CC[C@H]1C[C@H](c2cccc(Cl)c2)[C@@H](c2ccc(Cl)cc2)N(CC2CC2)C1=O,0.57,6.63,
O=C1CC[C@H](c2cccc(Cl)c2)[C@@H](c2ccc(Cl)cc2)N1CC1CC1 (racemic),1.5,,

# — ChEMBL document CHEMBL2176930, “Structure-based design of novel inhibitors of the MDM2-p53 interaction” (J Med Chem, 2012)
